# Calls of active or inactive are those of the source. No cut-off for these calls is given here.
# What was measured:
# [1] = biological target: T1, Peroxisome proliferator-activated receptor (Homo sapiens) (UniProt P37231+Q07869+Q03181); test: Agonist activity at PPAR in human myotubes assessed as FABP3 mRNA expression at 30 uM after 96 hrs by qPCR analysis relative to control
# Outline: (§1)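 Myotubes from satellite cells of abdominal muscle biopsies of healthy donors, differentiated 7 days, then exposed 96 h to test lipids (30 μM) vs DMSO 0.1%. Total RNA isolated (RIN ≥7), reverse transcribed, real-time PCR with gene-specific primers; expression expressed relative to DMSO control.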
# [2] = Effect on fatty acid composition in human myotubes assessed as intracellular SFA level at 10 uM after 96 hrs (Rvb= 31.41%); type: functional
# Outline: (§2)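 Differentiated human myotubes (7 days) treated 96 h with 10 or 30 μM compound or DMSO 0.1% (two controls). Cells washed, harvested, lipids extracted and methylated (methanol, sulfuric acid, 90 °C, 1 h); FA methyl esters quantified by GC with C21:0 internal standard, peaks confirmed by standards and GC/MS; values as mol % of intracellular fatty acids.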
# [3] = Effect on fatty acid composition in human myotubes assessed as change in intracellular SFA level at 30 uM after 96 hrs relative to DMSO control; type: functional; outline: as §2
# [4] = Effect on fatty acid composition in human myotubes assessed as intracellular dTTA level at 10 uM after 96 hrs; type: functional; outline: as §2
# [5] = Effect on fatty acid composition in human myotubes assessed as intracellular PUFA n-9 level at 10 uM after 96 hrs (Rvb= 1.89%); type: functional; outline: as §2
# [6] = Effect on fatty acid composition in human myotubes assessed as intracellular PUFA n-9 level at 30 uM after 96 hrs (Rvb= 1.89%); type: functional; outline: as §2
# [7] = biological target: T1, Peroxisome proliferator-activated receptor (Homo sapiens); test: Agonist activity at PPAR in human myotubes assessed as CPT1A mRNA expression at 30 uM after 96 hrs by qPCR analysis relative to control; outline: as §1
# [8] = Effect on protein level in human myotubes at 10 to 30 uM; type: ADME
# [9] = Effect on fatty acid composition in human myotubes assessed as change in intracellular SFA level at 10 uM after 96 hrs relative to DMSO control; type: functional; outline: as §2
# [10] = Effect on fatty acid composition in human myotubes assessed as intracellular SFA level at 30 uM after 96 hrs (Rvb= 31.41%); type: functional; outline: as §2
# [11] = Effect on fatty acid composition in human myotubes assessed as change in intracellular MUFA level at 30 uM after 96 hrs relative to DMSO control; type: functional; outline: as §2
# [12] = Effect on fatty acid composition in human myotubes assessed as intracellular PUFA n-3 level at 10 uM after 96 hrs (Rvb= 5.16%); type: functional; outline: as §2
# [13] = Effect on fatty acid composition in human myotubes assessed as intracellular TTA level at 10 uM after 96 hrs; type: functional; outline: as §2
# [14] = biological target: T1, Peroxisome proliferator-activated receptor (Homo sapiens); test: Agonist activity at PPAR in human myotubes assessed as CD36 mRNA expression at 30 uM after 96 hrs by qPCR analysis relative to control; outline: as §1
# [15] = Effect on fatty acid composition in human myotubes assessed as intracellular MUFA level at 10 uM after 96 hrs (Rvb= 49.95%); type: functional; outline: as §2
# [16] = biological target: T1, Peroxisome proliferator-activated receptor (Homo sapiens); test: Agonist activity at PPAR in human myotubes assessed as ANGPTL4 mRNA expression at 30 uM after 96 hrs by qPCR analysis relative to control; outline: as §1
# [17] = Effect on fatty acid composition in human myotubes assessed as intracellular PUFA n-3 level at 30 uM after 96 hrs (Rvb= 5.16%); type: functional; outline: as §2
# [18] = Effect on fatty acid composition in human myotubes assessed as intracellular PUFA n-6 level at 30 uM after 96 hrs (Rvb= 11.46%); type: functional; outline: as §2
# [19] = Effect on total fatty acid level in human myotubes assessed as per mg of protein at 10 to 30 uM; type: ADME
# [20] = Effect on fatty acid composition in human myotubes assessed as intracellular TTA level at 30 uM after 96 hrs; type: functional; outline: as §2
# [21] = Effect on fatty acid composition in human myotubes assessed as change in intracellular MUFA level at 10 uM after 96 hrs relative to DMSO control; type: functional; outline: as §2
# [22] = Effect on fatty acid composition in human myotubes assessed as intracellular dTTA level at 30 uM after 96 hrs; type: functional; outline: as §2
# [23] = Effect on fatty acid composition in human myotubes assessed as intracellular MUFA level at 30 uM after 96 hrs (Rvb= 49.95%); type: functional; outline: as §2
# Homo sapiens [24] = species: Homo sapiens; test: Effect on intracellular [14C]oleic acid uptake in human myotubes at 10 to 30 uM preincubated for 96 hrs followed by substrate addition incubated for 4 hrs by liquid scintillation analysis; type: functional, cell-based
# Outline: (§3)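 Myotubes differentiated 7 days were pretreated 96 h with 10 or 30 μM compound, 10 nM GW501516 or DMSO 0.1%, then given [1-14C]oleic acid (0.5 μCi/mL, 100 μM) in DPBS with HEPES 10 mM and L-carnitine 1 mM, 4 h at 37 °C. Trapped CO2 and cell-associated label counted by scintillation; uptake = CO2 + CA; Bradford protein; % of DMSO basal; n = 8–15.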
# [25] = Effect on fatty acid composition in human myotubes assessed as intracellular PUFA n-6 level at 10 uM after 96 hrs (Rvb= 11.46%); type: functional; outline: as §2
# [26] = Effect on fatty acid composition in human myotubes assessed as intracellular SFA level at 30 uM after 96 hrs (Rvb= 36.16%); type: functional; outline: as §2
# [27] = Effect on fatty acid composition in human myotubes assessed as intracellular PUFA n-9 level at 10 uM after 96 hrs (Rvb= 1.78%); type: functional; outline: as §2
# Homo sapiens [28] = species: Homo sapiens; test: Induction of fatty acid oxidation in human myotubes using [14C]oleic acid as substrate preincubated for 96 hrs followed by substrate addition incubated for 4 hrs by liquid scintillation analysis; type: functional; outline: as §3
# [29] = Effect on fatty acid composition in human myotubes assessed as intracellular MUFA level at 30 uM after 96 hrs (Rvb= 41.04%); type: functional; outline: as §2
# [30] = Effect on fatty acid composition in human myotubes assessed as intracellular PUFA n-3 level at 30 uM after 96 hrs (Rvb= […]); type: functional; outline: as §2
# [31] = Effect on fatty acid composition in human myotubes assessed as intracellular PUFA n-3 level at 10 uM after 96 hrs (Rvb= 7.47%); type: functional; outline: as §2
# [32] = Effect on fatty acid composition in human myotubes assessed as intracellular PUFA n-9 level at 30 uM after 96 hrs (Rvb= 1.78%); type: functional; outline: as §2
# [33] = Effect on fatty acid composition in human myotubes assessed as intracellular MUFA level at 10 uM after 96 hrs (Rvb= 41.04%); type: functional; outline: as §2
# [34] = Effect on fatty acid composition in human myotubes assessed as intracellular PUFA n-6 level at 10 uM after 96 hrs (Rvb= 13.41%); type: functional; outline: as §2
# [35] = Effect on fatty acid composition in human myotubes assessed as intracellular PUFA n-6 level at 30 uM after 96 hrs (Rvb= 13.41%); type: functional; outline: as §2
# [36] = Effect on fatty acid composition in human myotubes assessed as intracellular SFA level at 10 uM after 96 hrs (Rvb= 36.16%); type: functional; outline: as §2
# [37] = Effect on fatty acid composition in human myotubes assessed as intracellular tTTA level at 30 uM after 96 hrs; type: functional; outline: as §2
# [38] = Effect on fatty acid composition in human myotubes assessed as intracellular tTTA level at 10 uM after 96 hrs; type: functional; outline: as §2
SMILES,Activity [1],Activity [14],Activity [3],Activity [4],Activity [8],Activity [9],Activity [11],Activity [13],Activity [19],Activity [20],Activity [21],Activity [22],Activity (Homo sapiens [24]),Activity [26],Activity [27],Activity [29],Activity [30],Activity [31],Activity [32],Activity [33],other results
CCCCCC/C=C\CCCCCCSCC(=O)OC[C@H](COP(=O)([O-])OCC[N+](C)(C)C)OC(=O)CSCCCCCC/C=C\CCCCCC,Active,Active,4.5%,1.87 mol%,Non-toxic,2.7%,-13.1%,0.01 mol%,Non-toxic,0.4 mol%,-3.6%,6.08 mol%,inactive,,,,,,,,Activity [2]: 32.26 mol%; Activity [5]: 1.53 mol%; Activity [6]: 1.42 mol%; Activity [7]: Active; Activity [10]: 32.82 mol%; Activity [12]: 4.74 mol%; Activity [15]: 48.17 mol%; Activity [16]: Active; Activity [17]: 4.63 mol%; Activity [18]: 11.45 mol%; Activity [23]: 43.41 mol%; Activity [25]: 11.29 mol%
CCCCCCCCCCCCCCSCC(=O)OC[C@@H](O)COP(=O)([O-])OCC[N+](C)(C)C,,,-34.6%,0.76 mol%,Non-toxic,-16.3%,-19.3%,7.99 mol%,Non-toxic,19.51 mol%,-9.6%,0.91 mol%,inactive,23.57 mol%,2.21 mol%,33.15 mol%,7.56 mol%,7.68 mol%,1.97 mol%,37.12 mol%,Activity (Homo sapiens [28]): Dose-dependent effect; Activity [34]: 13.96 mol%; Activity [35]: 13.2 mol%; Activity [36]: 30.15 mol%

# Further lines, with some results ahead:
Activity [1],Activity [14],SMILES,Activity [3],Activity [4],Activity [8],Activity [9],Activity [11],Activity [13],Activity [19],Activity [20],Activity [21],Activity [22],Activity (Homo sapiens [24]),Activity [26],Activity [27],Activity [29],Activity [30],Activity [31],Activity [32],Activity [33],other results
Active,Active,CCCCCCCCCCCCCCSCC(=O)OC[C@@H](O)CO,-38.1%,0.49 mol%,Non-toxic,-18.5%,-19.4%,7.17 mol%,Non-toxic,20.04 mol%,-6.4%,0.91 mol%,inactive,22.3 mol%,1.81 mol%,33.11 mol%,8.21 mol%,8.42 mol%,1.68 mol%,38.46 mol%,Activity [7]: Active; Activity (Homo sapiens [28]): Dose-dependent effect; Activity [16]: Active; Activity [34]: 14.15 mol%; Activity [35]: 13.63 mol%; Activity [36]: 29.36 mol%
Active,Active,CCCCCCC#CCCCCCCSCC(=O)OC[C@@H](O)COP(=O)([O-])OCC[N+](C)(C)C,4.5%,,Non-toxic,0.7%,-13.1%,0.43 mol%,Non-toxic,1.02 mol%,-21.3%,,inactive,,,,,,,,Activity [2]: 32.02 mol%; Activity [37]: 4.15 mol%; Activity [5]: 1.48 mol%; Activity [6]: 1.41 mol%; fold change (FC) [7]: < 7; Activity (Homo sapiens [28]): Dose-dependent effect; Activity [10]: 33.52 mol%; Activity [12]: 5.18 mol%; Activity [38]: 2.16 mol%; Activity [15]: 46.19 mol%; fold change (FC) [16]: 25; Activity [17]: 5.68 mol%; Activity [18]: 13.42 mol%; Activity [23]: 40.64 mol%; Activity [25]: 12.4 mol%
Active,Active,CCCCCCC#CCCCCCCSCC(=O)O,0.7%,,Non-toxic,2.2%,-21.3%,0.06 mol%,Non-toxic,0.32 mol%,-11.6%,,inactive,36.3 mol%,1.32 mol%,32.32 mol%,7.09 mol%,8.41 mol%,0.87 mol%,36.3 mol%,Activity [37]: 11.34 mol%; fold change (FC) [7]: < 10; Activity [38]: 3.01 mol%; fold change (FC) [16]: 35; Activity [34]: 13.93 mol%; Activity [35]: 11.63 mol%; Activity [36]: 38.85 mol%
inactive,inactive,CCCCCCCCCCCCCCSCC(=O)OC[C@H](COP(=O)([O-])OCC[N+](C)(C)C)OC(=O)CSCCCCCCCCCCCCCC [PHOSPHATIDYLCHOLINE],-11.8%,0.17 mol%,Non-toxic,-2.5%,-4.4%,5.5 mol%,Non-toxic,5.9 mol%,-8.8%,0.34 mol%,inactive,31.79 mol%,1.88 mol%,39.28 mol%,7.3 mol%,6.98 mol%,1.95 mol%,37.48 mol%,Activity [7]: inactive; Activity [16]: inactive; Activity [34]: 12.71 mol%; Activity [35]: 13.31 mol%; Activity [36]: 35.14 mol%
